Reference: ChEMBL document CHEMBL1926651, “Design, synthesis, antiviral and cytostatic evaluation of novel isoxazolidine nucleotide analogues with a 1,2,3-triazole linker” (Eur J Med Chem, 2012)
Calls of active or inactive are those of the source. The rule behind the calls is not given here.

Experiments:
Human alphaherpesvirus 3 [1] = test: Antiviral activity against thymidine kinase-positive Varicella Zoster virus Oka infected in human HEL cells assessed as inhibition of viral plaque formation at 250 uM; assay type: functional, cell-based; settings: strain Oka vaccine
Human alphaherpesvirus 2 = test: Antiviral activity against Herpes simplex virus 2 G infected in human HEL cells assessed as inhibition of viral plaque formation at 250 uM; assay type: functional, organism-based; settings: strain G
Human alphaherpesvirus 3 [2] = test: Antiviral activity against thymidine kinase-deficient Varicella Zoster virus 07/1 infected in human HEL cells assessed as inhibition of viral plaque formation at 250 uM; assay type: functional, organism-based
[3] = tested on: Vesicular stomatitis virus; test: Antiviral activity against Vesicular stomatitis virus infected in human HEL cells assessed as inhibition of viral plaque formation at 250 uM; assay type: functional, organism-based
Outline: (§1)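 Confluent host cell monolayers were inoculated with 100 CCID50 of virus in the presence of test compound at serial dilutions (250, 50, 10, … μM). Viral cytopathicity was scored once it reached completion in untreated virus-infected controls.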

Sindbis virus = test: Antiviral activity against Sindbis virus infected in african green monkey Vero cells assessed as inhibition of viral plaque formation at 250 uM; assay type: functional, organism-based; outline: as §1
Vaccinia virus = test: Antiviral activity against Vaccinia virus infected in human HEL cells assessed as inhibition of viral plaque formation at 250 uM; assay type: functional, organism-based; settings: Orthopoxvirus vaccinia; outline: as §1
Feline coronavirus = test: Antiviral activity against Feline coronavirus infected in CrFK cells assessed as inhibition of viral plaque formation at 250 uM; assay type: functional, organism-based; outline: as §1
[4] = tested on: Human immunodeficiency virus 1; test: Antiviral activity against Human immunodeficiency virus 1 infected in human CEM cells assessed as inhibition of virus-induced giant cell formation after 4 days by microscopic analysis; assay type: functional, organism-based; settings: CCRF-CEM
Outline: (§2)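 CEM cells at about 3 × 10⁵ cells/cm³ were infected with 100 CCID50/mL of HIV-1(IIIB) or HIV-2(ROD), then seeded into wells holding test compound dilutions. After 4 days at 37 °C, virus-induced giant cell formation was scored microscopically.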

CCRF-CEM = test: Cytotoxicity against human CEM cells 3 days by coulter counting; assay type: functional; settings: 72 h
Outline: (§3)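 Cells were suspended at 300,000–500,000 cells/mL and added 1:1 to compound dilutions. Incubation was at 37 °C, 2 days for L1210 and 3 days for CEM, HeLa and HEL. Cells were counted with a Coulter counter. CC50 is the concentration inhibiting cell proliferation by 50%.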

[5] = tested on: Human immunodeficiency virus 2; test: Antiviral activity against Human immunodeficiency virus 2 infected in human CEM cells assessed as inhibition of virus-induced giant cell formation after 4 days by microscopic analysis; assay type: functional, organism-based; settings: CCRF-CEM; outline: as §2
[6] = tested on: Respiratory syncytial virus; test: Antiviral activity against Respiratory syncytial virus infected in human HeLa cells assessed as inhibition of viral plaque formation at 250 uM; assay type: functional, organism-based; outline: as §1
Human betaherpesvirus 5 [7] = test: Antiviral activity against Human cytomegalovirus Davis infected in human HEL cells assessed as inhibition of viral plaque formation at 250 uM; assay type: functional, organism-based
[8] = tested on: Vesicular stomatitis virus; test: Antiviral activity against Vesicular stomatitis virus infected in human Hela cells assessed as inhibition of viral plaque formation at 250 uM; assay type: functional, organism-based
Felid alphaherpesvirus 1 = test: Antiviral activity against Felid herpesvirus 1 infected in CrFK cells assessed as inhibition of viral plaque formation at 250 uM; assay type: functional, organism-based; outline: as §1
Human betaherpesvirus 5 [9] = test: Antiviral activity against Human cytomegalovirus AD169 infected in human HEL cells assessed as inhibition of viral plaque formation at 250 uM; assay type: functional, organism-based
Human respirovirus 3 = test: Antiviral activity against Parainfluenza-3 virus infected in african green monkey Vero cells assessed as inhibition of viral plaque formation at 250 uM; assay type: functional, organism-based; outline: as §1
[10] = tested on: Mammalian orthoreovirus 1; test: Antiviral activity against Reovirus-1 infected in african green monkey Vero cells assessed as inhibition of viral plaque formation at 250 uM; assay type: functional, organism-based; outline: as §1
Coxsackievirus B4 [11] = test: Antiviral activity against Coxsackievirus B4 infected in african green monkey Vero cells assessed as inhibition of viral plaque formation at 250 uM; assay type: functional, organism-based; outline: as §1
Human alphaherpesvirus 1 [12] = test: Antiviral activity against Herpes simplex virus 1 KOS infected in human HEL cells assessed as inhibition of viral plaque formation at 250 uM; assay type: functional, organism-based; outline: as §1
Human alphaherpesvirus 1 [13] = test: Antiviral activity against thymidine kinase-deficient acv-resistant Herpes simplex virus 1 KOS infected in human HEL cells assessed as inhibition of viral plaque formation at 250 uM; assay type: functional, organism-based
HeLa = test: Cytotoxicity against human HeLa cells 3 days by coulter counting; assay type: functional; settings: 72 h; outline: as §3
L1210 = test: Cytotoxicity against mouse L1210 cells 2 days by coulter counting; assay type: functional; settings: L1210, 48 h; outline: as §3
HEL = test: Cytotoxicity against human HEL cells 3 days by coulter counting; assay type: functional; settings: 72 h; outline: as §3
Punta Toro virus = test: Antiviral activity against Punta Toro virus infected in african green monkey Vero cells assessed as inhibition of viral plaque formation at 250 uM; assay type: functional, organism-based
Coxsackievirus B4 [14] = test: Antiviral activity against Coxsackievirus B4 infected in human HeLa cells assessed as inhibition of viral plaque formation at 250 uM; assay type: functional, organism-based; outline: as §1

SMILES: CCOP(=O)(OCC)[C@@H]1C[C@@H](n2cc(-c3nccn3C)nn2)ON1C
- Activity (Human alphaherpesvirus 3 [1]): inactive
- Activity (Human alphaherpesvirus 2): inactive
- Activity (Human alphaherpesvirus 3 [2]): inactive
- Activity [3]: inactive
- Activity (Sindbis virus): inactive
- Activity (Vaccinia virus): inactive
- Activity (Feline coronavirus): inactive
- Activity [4]: inactive
- CC50 (CCRF-CEM): > 250 µM
- Activity [5]: inactive
- Activity [6]: inactive
- Activity (Human betaherpesvirus 5 [7]): inactive
- Activity [8]: inactive
- Activity (Felid alphaherpesvirus 1): inactive
- Activity (Human betaherpesvirus 5 [9]): inactive
- Activity (Human respirovirus 3): inactive
- Activity [10]: inactive
- Activity (Coxsackievirus B4 [11]): inactive
- Activity (Human alphaherpesvirus 1 [12]): inactive
- Activity (Human alphaherpesvirus 1 [13]): inactive
- CC50 (HeLa): > 250 µM
- CC50 (L1210): ≥ 250 µM
- CC50 (HEL): > 100 µM
- Activity (Punta Toro virus): inactive
- Activity (Coxsackievirus B4 [14]): inactive

SMILES: CCOP(=O)(OCC)[C@@H]1C[C@H](n2cc(-c3nccn3C)nn2)ON1C
- Activity (Human alphaherpesvirus 3 [1]): inactive
- Activity (Human alphaherpesvirus 2): inactive
- Activity (Human alphaherpesvirus 3 [2]): inactive
- Activity [3]: inactive
- Activity (Sindbis virus): inactive
- Activity (Vaccinia virus): inactive
- Activity (Feline coronavirus): inactive
- Activity [4]: inactive
- CC50 (CCRF-CEM): > 250 µM
- Activity [5]: inactive
- Activity [6]: inactive
- Activity (Human betaherpesvirus 5 [7]): inactive
- Activity [8]: inactive
- Activity (Felid alphaherpesvirus 1): inactive
- Activity (Human betaherpesvirus 5 [9]): inactive
- Activity (Human respirovirus 3): inactive
- Activity [10]: inactive
- Activity (Coxsackievirus B4 [11]): inactive
- Activity (Human alphaherpesvirus 1 [12]): inactive
- Activity (Human alphaherpesvirus 1 [13]): inactive
- CC50 (HeLa): > 250 µM
- CC50 (L1210): ≥ 250 µM
- CC50 (HEL): > 100 µM
- Activity (Punta Toro virus): inactive
- Activity (Coxsackievirus B4 [14]): inactive

SMILES: CCOC(=O)C1=C[C@@H](OC(CC)CC)[C@H](NC(C)=O)[C@@H](N)C1
- Activity (Human alphaherpesvirus 3 [1]): inactive
- Activity (Human alphaherpesvirus 2): inactive
- Activity (Human alphaherpesvirus 3 [2]): inactive
- Activity [3]: inactive
- Activity (Sindbis virus): inactive
- Activity (Vaccinia virus): inactive
- Activity (Feline coronavirus): inactive
- Activity [4]: inactive
- Activity [5]: inactive
- Activity [6]: inactive
- Activity (Human betaherpesvirus 5 [7]): inactive
- Activity [8]: inactive
- Activity (Felid alphaherpesvirus 1): inactive
- Activity (Human betaherpesvirus 5 [9]): inactive
- Activity (Human respirovirus 3): inactive
- Activity [10]: inactive
- Activity (Coxsackievirus B4 [11]): inactive
- Activity (Human alphaherpesvirus 1 [12]): inactive
- Activity (Human alphaherpesvirus 1 [13]): inactive
- Activity (Punta Toro virus): inactive
- Activity (Coxsackievirus B4 [14]): inactive

SMILES: NC(=O)c1ncn([C@@H]2O[C@H](CO)[C@@H](O)[C@H]2O)n1
- Activity (Human alphaherpesvirus 3 [1]): inactive
- Activity (Human alphaherpesvirus 2): inactive
- Activity (Human alphaherpesvirus 3 [2]): inactive
- Activity [3]: inactive
- Activity (Sindbis virus): inactive
- Activity (Vaccinia virus): inactive
- Activity (Feline coronavirus): inactive
- Activity [4]: inactive
- Activity [5]: inactive
- Activity [6]: inactive
- Activity (Human betaherpesvirus 5 [7]): inactive
- Activity [8]: inactive
- Activity (Felid alphaherpesvirus 1): inactive
- Activity (Human betaherpesvirus 5 [9]): inactive
- Activity (Human respirovirus 3): inactive
- Activity [10]: inactive
- Activity (Coxsackievirus B4 [11]): inactive
- Activity (Human alphaherpesvirus 1 [12]): inactive
- Activity (Human alphaherpesvirus 1 [13]): inactive
- Activity (Punta Toro virus): inactive
- Activity (Coxsackievirus B4 [14]): inactive

SMILES: Nc1ccn(C[C@@H](CO)OCP(=O)(O)O)c(=O)n1
- Activity (Human alphaherpesvirus 3 [1]): inactive
- Activity (Human alphaherpesvirus 2): inactive
- Activity (Human alphaherpesvirus 3 [2]): inactive
- Activity [3]: inactive
- Activity (Sindbis virus): inactive
- Activity (Vaccinia virus): inactive
- Activity (Feline coronavirus): inactive
- Activity [4]: inactive
- Activity [5]: inactive
- Activity [6]: inactive
- Activity (Human betaherpesvirus 5 [7]): inactive
- Activity [8]: inactive
- Activity (Felid alphaherpesvirus 1): inactive
- Activity (Human betaherpesvirus 5 [9]): inactive
- Activity (Human respirovirus 3): inactive
- Activity [10]: inactive
- Activity (Coxsackievirus B4 [11]): inactive
- Activity (Human alphaherpesvirus 1 [12]): inactive
- Activity (Human alphaherpesvirus 1 [13]): inactive
- Activity (Punta Toro virus): inactive
- Activity (Coxsackievirus B4 [14]): inactive

SMILES: Nc1nc2c(ncn2COC(CO)CO)c(=O)[nH]1
- Activity (Human alphaherpesvirus 3 [1]): inactive
- Activity (Human alphaherpesvirus 2): inactive
- Activity (Human alphaherpesvirus 3 [2]): inactive
- Activity [3]: inactive
- Activity (Sindbis virus): inactive
- Activity (Vaccinia virus): inactive
- Activity (Feline coronavirus): inactive
- Activity [4]: inactive
- Activity [5]: inactive
- Activity [6]: inactive
- Activity (Human betaherpesvirus 5 [7]): inactive
- Activity [8]: inactive
- Activity (Felid alphaherpesvirus 1): inactive
- Activity (Human betaherpesvirus 5 [9]): inactive
- Activity (Human respirovirus 3): inactive
- Activity [10]: inactive
- Activity (Coxsackievirus B4 [11]): inactive
- Activity (Human alphaherpesvirus 1 [12]): inactive
- Activity (Human alphaherpesvirus 1 [13]): inactive
- Activity (Punta Toro virus): inactive
- Activity (Coxsackievirus B4 [14]): inactive

SMILES: Nc1nc2c(ncn2COCCO)c(=O)[nH]1
- Activity (Human alphaherpesvirus 3 [1]): inactive
- Activity (Human alphaherpesvirus 2): inactive
- Activity (Human alphaherpesvirus 3 [2]): inactive
- Activity [3]: inactive
- Activity (Sindbis virus): inactive
- Activity (Vaccinia virus): inactive
- Activity (Feline coronavirus): inactive
- Activity [4]: inactive
- Activity [5]: inactive
- Activity [6]: inactive
- Activity (Human betaherpesvirus 5 [7]): inactive
- Activity [8]: inactive
- Activity (Felid alphaherpesvirus 1): inactive
- Activity (Human betaherpesvirus 5 [9]): inactive
- Activity (Human respirovirus 3): inactive
- Activity [10]: inactive
- Activity (Coxsackievirus B4 [11]): inactive
- Activity (Human alphaherpesvirus 1 [12]): inactive
- Activity (Human alphaherpesvirus 1 [13]): inactive
- Activity (Punta Toro virus): inactive
- Activity (Coxsackievirus B4 [14]): inactive

SMILES: Nc1ncnc2c1ncn2C[C@H](O)CO
- Activity (Human alphaherpesvirus 3 [1]): inactive
- Activity (Human alphaherpesvirus 2): inactive
- Activity (Human alphaherpesvirus 3 [2]): inactive
- Activity [3]: inactive
- Activity (Sindbis virus): inactive
- Activity (Vaccinia virus): inactive
- Activity (Feline coronavirus): inactive
- Activity [4]: inactive
- Activity [5]: inactive
- Activity [6]: inactive
- Activity (Human betaherpesvirus 5 [7]): inactive
- Activity [8]: inactive
- Activity (Felid alphaherpesvirus 1): inactive
- Activity (Human betaherpesvirus 5 [9]): inactive
- Activity (Human respirovirus 3): inactive
- Activity [10]: inactive
- Activity (Coxsackievirus B4 [11]): inactive
- Activity (Human alphaherpesvirus 1 [12]): inactive
- Activity (Human alphaherpesvirus 1 [13]): inactive
- Activity (Punta Toro virus): inactive
- Activity (Coxsackievirus B4 [14]): inactive

SMILES: O=c1[nH]c(=O)n([C@H]2C[C@H](O)[C@@H](CO)O2)cc1/C=C/Br
- Activity (Human alphaherpesvirus 3 [1]): inactive
- Activity (Human alphaherpesvirus 2): inactive
- Activity (Human alphaherpesvirus 3 [2]): inactive
- Activity [3]: inactive
- Activity (Sindbis virus): inactive
- Activity (Vaccinia virus): inactive
- Activity (Feline coronavirus): inactive
- Activity [4]: inactive
- Activity [5]: inactive
- Activity [6]: inactive
- Activity (Human betaherpesvirus 5 [7]): inactive
- Activity [8]: inactive
- Activity (Felid alphaherpesvirus 1): inactive
- Activity (Human betaherpesvirus 5 [9]): inactive
- Activity (Human respirovirus 3): inactive
- Activity [10]: inactive
- Activity (Coxsackievirus B4 [11]): inactive
- Activity (Human alphaherpesvirus 1 [12]): inactive
- Activity (Human alphaherpesvirus 1 [13]): inactive
- Activity (Punta Toro virus): inactive
- Activity (Coxsackievirus B4 [14]): inactive
